Reference: ChEMBL document CHEMBL1157792, “Pachycladins A-E, prostate cancer invasion and migration inhibitory Eunicellin-based diterpenoids from the red sea soft coral Cladiella pachyclados” (J Nat Prod, 2010)
Calls of active or inactive are those of the source. No cut-off for these calls is given here.

Key:
Type in all cases: functional, cell-based
[1] = system: PC-3; experiment: Antimigratory activity against human PC3 cells at 50 uM by wound-healing assay
In short: (§1)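 Confluent PC-3 monolayers (>90%) in RPMI with 10% FBS, scratched with a pipet tip, washed with PBS, then given compound in DMSO, in triplicate, with DMSO vehicle control. Incubated 24 h serum-starved at 37 °C, fixed and stained with Diff Quick. Migrated cells counted in three or more random 400× fields; mean (SEM) per field.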

[2] = system: PC-3; experiment: Antiinvasive activity against human PC3 cells at 50 uM by cultrex cell invasion assay
In short: (§2)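 PC-3 cells (50 000 per well) in serum-free RPMI seeded into the top chamber of wells coated with basement membrane extract (4 h, 37 °C), with compound in the top chamber. Lower chamber: RPMI with 10% FBS, fibronectin and N-formyl-met-leu-phe (10 nM) as chemoattractants. After 24 h at 37 °C, invaded cells stained with calcein-AM for 1 h; fluorescence read at ex 485/em 520 nm.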

[3] = system: PC-3; experiment: Antiproliferative activity against human PC3 cells at 50 uM after 96 hrs by MTT assay
In short: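 PC-3 cells (8 × 10^3 per well) allowed to attach for 24 h, then given serum-free RPMI with compound at 50, 20, 10 or 5 µM for 96 h at 37 °C, 5% CO2. MTT added for 4 h, formazan solubilized, absorbance read at 550 nm. Cell number taken from a hemocytometer-based standard curve; IC50 obtained by nonlinear regression of log concentration against cells/well.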

[4] = system: PC-3; experiment: Antimigratory activity against human PC3 cells at 200 uM by wound-healing assay; in short: as §1
[5] = system: PC-3; experiment: Antimigratory activity against human PC3 cells at 10 uM by wound-healing assay; in short: as §1
[6] = system: PC-3; experiment: Antiinvasive activity against human PC3 cells at 10 uM by cultrex cell invasion assay; in short: as §2

Row | Structure (SMILES) | Activity [1] | also measured
1 | C=C1CC[C@H](C(C)C)[C@@H]2[C@H]1[C@H]1CC(=C)[C@@H](OC(C)=O)CC[C@@](C)(O)[C@@H]2O1 | Active | –
2 | C=C1CC[C@H](C(C)C)[C@@H]2[C@H]1[C@@H]1CC(=C)[C@@H](O)CC[C@](C)(O)[C@H]2O1 | Active | –
3 | C=C1CC[C@H](C(C)C)[C@@H]2[C@H]1[C@H]1CC(=C)[C@@H](OC(C)=O)CC[C@@](C)(OC(C)=O)[C@@H]2O1 | Active | –
4 | C=C1CC[C@H](C(C)C)[C@@H]2[C@H]1[C@H]1CC(=C)[C@]3(O)CC[C@@](C)(O3)[C@@H]2O1 | Active | –
5 | C=C1CC[C@H](C(C)C)[C@@H]2[C@H]1[C@H]1C[C@](C)(O)[C@@H](O)CC[C@@](C)(O)[C@@H]2O1 | Active | Activity [2]: Active
6 | C=C1C[C@H]2O[C@H]([C@@H]3[C@@H](C(C)C)[C@H](O)C[C@@](C)(OC(=O)CCC)[C@@H]32)[C@](C)(OC(C)=O)CC[C@@H]1O | Active | –
7 | C=C1C[C@H]2O[C@H]([C@H]3[C@@H]2[C@](C)(OC(C)=O)CC[C@@H]3C(C)C)[C@@]2(C)CC[C@]1(O)O2 | Active | –
8 | C=C1C[C@H]2O[C@H]([C@@H]3[C@@H](C(C)C)[C@H](O)C[C@@](C)(OC(C)=O)[C@@H]32)[C@](C)(OC(C)=O)CC[C@@H]1O | Active | –
9 | CCCC(=O)O[C@]1(C)CC[C@H](C(C)C)[C@@H]2[C@H]1[C@H]1C[C@](C)(O)[C@@H](O)CC[C@@](C)(OC(C)=O)[C@@H]2O1 | Active | Activity [3]: inactive; Activity [2]: Active
10 | CC(=O)O[C@]1(C)CC[C@H](C(C)C)[C@@H]2[C@H]1[C@H]1C[C@]3(C)CCC[C@@](C)(O3)[C@@H]2O1 | Active | Activity [2]: Active
11 | C=C1CC[C@H](C(C)C)[C@@H]2[C@H]1[C@H]1C[C@](C)(O)[C@@H](OC)CC[C@@](C)(O)[C@@H]2O1 | Active | Activity [2]: Active
12 | C=C1CC[C@H](C(C)C)[C@@H]2[C@H]1[C@H]1C[C@](C)(O)[C@@H](O)CC[C@@](C)(OC(C)=O)[C@@H]2O1 | Active | –
13 | O=C1NC(=O)/C(=C/c2ccc(O)cc2)N1 | – | Activity [4]: Active
14 | CC(=O)O[C@]1(C)CC[C@H](C(C)C)[C@@H]2[C@H]1[C@H]1C[C@](C)(O)[C@@H](O)CC[C@@](C)(OC(C)=O)[C@@H]2O1 | – | Activity_index [5]: Active; Activity [6]: Active
15 | C=C1CC[C@H](C(C)C)[C@@H]2[C@H]1[C@H]1CC(=C)[C@@H](O)CC[C@@](C)(OC(C)=O)[C@@H]2O1 | Active | –
16 | C=C1CC[C@H](C(C)C)[C@@H]2[C@H]1[C@H]1C/C(C)=C\CC[C@@](C)(O)[C@@H]2O1 | Active | –
